In ChEMBL document CHEMBL4402517, “Rational modification of Mannich base-type derivatives as novel antichagasic compounds: Synthesis, in vitro and in vivo evaluation” (Bioorg Med Chem, 2019):

Experiments:
[1] = Mutagenecity against Salmonella typhimurium TA1535 assessed as number of colonies at 66.7 ug/plate in absence of Sprague-Dawley rat S9 measured after 48 hrs by Ames test (reference value: 13.3 +/- 2.5); format: toxicity; details: salmonella enterica subsp. enterica serovar typhimurium, s9, 48 h
[2] = Mutagenecity against Salmonella typhimurium TA 102 assessed as number of colonies at 66.7 ug/plate in presence of Sprague-Dawley rat S9 with metabolic activation measured after 48 hrs by Ames test (reference value: 72 +/- 1); format: toxicity, subcellular; details: salmonella enterica subsp. enterica serovar typhimurium, s9, 48 h
[3] = Mutagenecity against Salmonella typhimurium TA98 assessed as number of colonies at 66.7 ug/plate in absence of Sprague-Dawley rat S9 measured after 48 hrs by Ames test (reference value: 3 +/- 2.6); format: toxicity; details: salmonella enterica subsp. enterica serovar typhimurium, s9, 48 h
[4] = Mutagenecity against Salmonella typhimurium TA97a assessed as number of colonies at 22.2 ug/plate in absence of Sprague-Dawley rat S9 with metabolic activation measured after 48 hrs by Ames test ( Rvb = 37 +/- 6.5); format: toxicity; details: salmonella enterica subsp. enterica serovar typhimurium, s9, 48 h
Trypanosoma cruzi [5] = assay: Antitrypanosomal activity against Trypanosoma cruzi MHOM/Pe/2011/Arequipa;DTU 5 epimastigote assessed as effect on parasite glycolytic pathway by measuring increase in pyruvate excretion at IC50 after 72 hrs by H NMR method relative to control; format: functional
How it was run: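 Cells were spun at 800 × g for 10 min and culture supernatants analysed by 1H NMR. Catabolite peaks were expressed as % variation versus untreated parasites.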

[6] = Toxicity in BALB/c mouse infected with Trypanosoma cruzi MHOM/Pe/2011/Arequipa;DTU 5 bloodstream trypomastigote assessed as change in serum lactate dehydrogenase level in chronic phase at 20 mg/kg/day, po administered for 5 consecutive days starting from day 70 post infection measured on day 100 post infection relative to control; format: organism-based; details: in vivo
[7] = Mutagenecity against Salmonella typhimurium TA98 assessed as number of colonies at 22.2 ug/plate in presence of Sprague-Dawley rat S9 measured after 48 hrs by Ames test (reference value: 4 +/- 2); format: toxicity, subcellular; details: salmonella enterica subsp. enterica serovar typhimurium, s9, 48 h
Trypanosoma cruzi [8] = assay: Antitrypanosomal activity against Trypanosoma cruzi MHOM/Pe/2011/Arequipa;DTU 5 bloodstream trypomastigote infected in BALB/c mouse assessed as reduction in parasitemia […] at 20 mg/kg/day, po administered for 5 consecutive days starting from day 8 post infection measured every 2 to 3 days starting from day 7 post infection by Neubauer chamber relative to untreated control; format: functional; parameters: scale not given: the % may be the effect or the level left
How it was run: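 Female BALB/c mice (three per group) were infected i.p. with 5 × 10^5 Arequipa bloodstream trypomastigotes, with parasitemia confirmed on day 7 pi. Oral dosing was 20 mg/kg/day on days 8–12 pi in 5% DMSO/0.5% HPMC; controls received vehicle. Bloodstream trypomastigotes were counted through the acute phase until day 48 pi.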

[9] = Mutagenecity against Salmonella typhimurium TA 100 assessed as number of colonies at 200 ug/plate in presence of Sprague-Dawley rat S9 with metabolic activation measured after 48 hrs by Ames test (reference value: 47.3 +/- 5.7); format: toxicity, subcellular; details: salmonella enterica subsp. enterica serovar typhimurium, s9, 48 h
[10] = Mutagenecity against Salmonella typhimurium TA1535 assessed as number of colonies at 22.2 ug/plate in absence of Sprague-Dawley rat S9 measured after 48 hrs by Ames test (reference value: 13.3 +/- 2.5); format: toxicity; details: salmonella enterica subsp. enterica serovar typhimurium, s9, 48 h
[11] = Mutagenecity against Salmonella typhimurium TA97a assessed as number of colonies at 66.7 ug/plate in absence of Sprague-Dawley rat S9 […] measured after 48 hrs by Ames test ( Rvb = 37 +/- 6.5); format: toxicity; details: salmonella enterica subsp. enterica serovar typhimurium, s9, 48 h
[12] = Mutagenecity against Salmonella typhimurium TA1535 assessed as number of colonies at 7.4 ug/plate in absence of Sprague-Dawley rat S9 measured after 48 hrs by Ames test (reference value: 13.3 +/- 2.5); format: toxicity; details: salmonella enterica subsp. enterica serovar typhimurium, s9, 48 h
[13] = Mutagenecity against Salmonella typhimurium TA 100 assessed as number of colonies at 7.4 ug/plate in absence of Sprague-Dawley rat S9 with metabolic activation measured after 48 hrs by Ames test (reference value: 35.7 +/- 0.6); format: toxicity; details: salmonella enterica subsp. enterica serovar typhimurium, s9, 48 h
[14] = Mutagenecity against Salmonella typhimurium TA97a assessed as number of colonies at 200 ug/plate in absence of Sprague-Dawley rat S9 […] measured after 48 hrs by Ames test ( Rvb = 37 +/- 6.5); format: toxicity; details: salmonella enterica subsp. enterica serovar typhimurium, s9, 48 h
[15] = (§1) Toxicity in BALB/c mouse infected with Trypanosoma cruzi MHOM/Pe/2011/Arequipa;DTU 5 bloodstream trypomastigote assessed as increase in serum alanine aminotransferase level in acute phase at 20 mg/kg/day, po administered for 5 consecutive days starting from day 8 post infection and measured on day 100 post infection by biochemical analysis relative to control; format: organism-based; details: in vivo
[16] = as §1, with “bloodstream trypomastigotes” for “bloodstream trypomastigote”, “as decrease” for “as increase”, “serum aspartate” for “serum alanine”, “measured at” for “measured on”, “day 14” for “day 100”; format: organism-based; parameters: scale not given: the % may be the effect or the level left; details: in vivo
[17] = (§2) Toxicity in BALB/c mouse infected with Trypanosoma cruzi MHOM/Pe/2011/Arequipa;DTU 5 bloodstream trypomastigote assessed as change in serum uric acid level in chronic phase at 20 mg/kg/day, po administered for 5 consecutive days starting from day 70 post infection and measured at day 76 post infection relative to control; format: organism-based; details: in vivo
[18] = Mutagenecity against Salmonella typhimurium TA1535 assessed as number of colonies at 200 ug/plate in absence of Sprague-Dawley rat S9 measured after 48 hrs by Ames test (reference value: 13.3 +/- 2.5); format: toxicity; details: salmonella enterica subsp. enterica serovar typhimurium, s9, 48 h
[19] = Mutagenecity against Salmonella typhimurium TA97a assessed as number of colonies at 200 ug/plate in presence of Sprague-Dawley rat S9 with metabolic activation measured after 48 hrs by Ames test (reference value: 55 +/- 7.1); format: toxicity, subcellular; details: salmonella enterica subsp. enterica serovar typhimurium, s9, 48 h
[20] = Mutagenecity against Salmonella typhimurium TA97a assessed as number of colonies at 22.2 ug/plate in presence of Sprague-Dawley rat S9 with metabolic activation measured after 48 hrs by Ames test (reference value: 55 +/- 7.1); format: toxicity, subcellular; details: salmonella enterica subsp. enterica serovar typhimurium, s9, 48 h
[21] = Mutagenecity against Salmonella typhimurium TA 102 assessed as number of colonies at 7.4 ug/plate in absence of Sprague-Dawley rat S9 with metabolic activation measured after 48 hrs by Ames test (reference value: 78.7 +/- 7.8); format: toxicity; details: salmonella enterica subsp. enterica serovar typhimurium, s9, 48 h
[22] = Mutagenecity against Salmonella typhimurium TA98 assessed as number of colonies at 22.2 ug/plate in absence of Sprague-Dawley rat S9 measured after 48 hrs by Ames test (reference value: 3 +/- 2.6); format: toxicity; details: salmonella enterica subsp. enterica serovar typhimurium, s9, 48 h
[23] = Mutagenecity against Salmonella typhimurium TA 102 assessed as number of colonies at 66.7 ug/plate in absence of Sprague-Dawley rat S9 with metabolic activation measured after 48 hrs by Ames test (reference value: 78.7 +/- 7.8); format: toxicity; details: salmonella enterica subsp. enterica serovar typhimurium, s9, 48 h
[24] = Mutagenecity against Salmonella typhimurium TA98 assessed as number of colonies at 200 ug/plate in presence of Sprague-Dawley rat S9 measured after 48 hrs by Ames test (reference value: 4 +/- 2); format: toxicity, subcellular; details: salmonella enterica subsp. enterica serovar typhimurium, s9, 48 h
[25] = Mutagenecity against Salmonella typhimurium TA98 assessed as number of colonies at 66.7 ug/plate in presence of Sprague-Dawley rat S9 measured after 48 hrs by Ames test (reference value: 4 +/- 2); format: toxicity, subcellular; details: salmonella enterica subsp. enterica serovar typhimurium, s9, 48 h
[26] = as §2, with “increase” for “change”, “total bilirubin” for “uric acid”; format: organism-based; details: in vivo
[27] = as §1, with “change” for “increase”, “urea” for “alanine aminotransferase”; format: organism-based; details: in vivo
[28] = as §1, with “as change” for “as increase”, “serum aspartate” for “serum alanine”, “measured at” for “measured on”, “day 14” for “day 100”; format: organism-based; details: in vivo

`O=C(CCN1CCN(c2ccc(Cl)cc2)CC1)c1ccc(O)cc1` showed an Activity [1] of 3.7, an Activity [2] of 72.3 and an Activity [3] of 4. It also gave an Activity [4] of 35.7, an Activity (Trypanosoma cruzi [5]) of 36% and an Activity [6] greater than 10%. For the same compound, the Activity [7] was 4, the Activity (Trypanosoma cruzi [8]) was 70% and the Activity [9] was 42.3. It also gave an Activity [10] of 4, an Activity [11] of 31.3 and an Activity [12] of 2.3. The Activity [13] was 32.3, the Activity [14] was 32.3 and the Activity [15] was “<= 20%”. For the same compound, the Activity [16] was “<= 10%”, the Activity [17] was greater than 10% and the Activity [18] was 4. For the same compound, the Activity [19] was 41, the Activity [20] was 38.3 and the Activity [21] was 72. For the same compound, the Activity [22] was 4.7, the Activity [23] was 73.3 and the Activity [24] was 2.7. For the same compound, the Activity [25] was 6.3.

`O=C(CCN1CCN(c2ccc(C(F)(F)F)cc2)CC1)c1ccc(O)cc1` showed an Activity [26] greater than 40%, an Activity [27] greater than 10% and an Activity [28] greater than 10%.
